Publication PMC3181111 (ACS chemical neuroscience, 2011)

Tested on: male C57BL/6J mice
Experiment: Mouse tail suspension test
Format: in vivo
Conditions: 30 minutes, vs water vehicle
Outline: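 Mice suspended by the tail with adhesive tape from a metal bar 30 cm high. Drugs given i.p. 30 min before testing. Reference inhibitors were in sterile water; test compounds were in DMSO at 2% (0.01 mL/g) or 100% (0.002 mL/g). Immobility time was scored by a blinded observer from 6-min video, n = 7–9, with one-way ANOVA and Tukey posthoc.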

SMILES: COCCCC/C(=N\OCCN)c1ccc(C(F)(F)F)cc1 [fluvoxamine]
- Immobility time in tail suspension test (10 mg/kg i.p.): decreased immobility times

SMILES: CNCCCN1c2ccccc2CCc2ccccc21 [desipramine]
- Immobility time in tail suspension test (3 mg/kg i.p.): decreased immobility times
